Results from ChEMBL document CHEMBL1795332, “Renin inhibitors for the treatment of hypertension: design and optimization of a novel series of pyridone-substituted piperidines” (Bioorg Med Chem Lett, 2011).

Assays:
[1] = target: T1, Renin (Homo sapiens, UniProt P00797); assay: Inhibition of human recombinant renin using Q-FRET substrate after 3 hrs by fluorescence assay
T1 sequence (P00797 whole entry): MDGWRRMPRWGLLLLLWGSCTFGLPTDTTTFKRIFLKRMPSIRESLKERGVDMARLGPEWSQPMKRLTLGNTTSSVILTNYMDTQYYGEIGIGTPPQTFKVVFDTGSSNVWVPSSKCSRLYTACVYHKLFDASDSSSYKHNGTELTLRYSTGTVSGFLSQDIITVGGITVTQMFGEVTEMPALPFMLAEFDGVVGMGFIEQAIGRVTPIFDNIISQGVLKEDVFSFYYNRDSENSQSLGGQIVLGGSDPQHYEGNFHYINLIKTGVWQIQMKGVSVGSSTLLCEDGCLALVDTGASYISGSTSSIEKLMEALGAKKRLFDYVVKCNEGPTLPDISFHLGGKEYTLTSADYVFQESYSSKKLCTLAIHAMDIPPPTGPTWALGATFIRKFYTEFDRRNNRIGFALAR

[2] = target: T1, Renin; assay: Inhibition of renin in human plasma using Q-FRET substrate pretreated for 10 mins before substrate addition measured after 1 hr
[3] = target: Voltage-gated inwardly rectifying potassium channel KCNH2 (Homo sapiens, UniProt Q12809); assay: Inhibition of human ERG
Voltage-gated inwardly rectifying potassium channel KCNH2, sequence (Q12809 whole entry): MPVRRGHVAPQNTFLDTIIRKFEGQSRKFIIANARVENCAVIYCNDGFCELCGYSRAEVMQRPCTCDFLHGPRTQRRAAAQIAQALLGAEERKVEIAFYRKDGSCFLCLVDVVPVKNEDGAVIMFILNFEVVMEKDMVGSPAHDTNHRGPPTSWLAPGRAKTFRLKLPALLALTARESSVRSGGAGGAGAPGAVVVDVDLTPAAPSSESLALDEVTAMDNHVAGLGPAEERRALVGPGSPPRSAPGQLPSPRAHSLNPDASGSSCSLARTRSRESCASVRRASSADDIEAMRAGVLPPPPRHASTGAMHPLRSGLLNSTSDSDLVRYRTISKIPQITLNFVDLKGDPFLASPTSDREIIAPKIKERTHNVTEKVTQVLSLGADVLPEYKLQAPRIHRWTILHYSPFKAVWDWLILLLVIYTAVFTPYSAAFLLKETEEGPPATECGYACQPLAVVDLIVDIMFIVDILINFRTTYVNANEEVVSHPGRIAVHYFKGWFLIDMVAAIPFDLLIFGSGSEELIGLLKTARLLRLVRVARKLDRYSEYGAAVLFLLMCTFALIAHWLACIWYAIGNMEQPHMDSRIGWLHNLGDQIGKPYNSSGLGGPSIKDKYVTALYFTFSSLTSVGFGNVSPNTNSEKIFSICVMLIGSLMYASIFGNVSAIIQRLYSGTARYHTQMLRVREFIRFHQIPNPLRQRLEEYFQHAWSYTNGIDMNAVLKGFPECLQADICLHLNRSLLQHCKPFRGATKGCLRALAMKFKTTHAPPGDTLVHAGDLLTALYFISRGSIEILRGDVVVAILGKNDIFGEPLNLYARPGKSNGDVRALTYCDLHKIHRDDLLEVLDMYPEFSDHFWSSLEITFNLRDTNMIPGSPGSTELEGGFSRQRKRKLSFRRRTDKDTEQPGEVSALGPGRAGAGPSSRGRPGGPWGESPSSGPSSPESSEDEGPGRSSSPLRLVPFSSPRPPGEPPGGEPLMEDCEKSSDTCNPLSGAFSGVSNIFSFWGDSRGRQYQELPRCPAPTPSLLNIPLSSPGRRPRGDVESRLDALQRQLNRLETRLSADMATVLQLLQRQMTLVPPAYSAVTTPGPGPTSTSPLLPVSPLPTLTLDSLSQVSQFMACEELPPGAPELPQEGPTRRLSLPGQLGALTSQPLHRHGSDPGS

[4] = target: T2, CYP3A4 (Homo sapiens, UniProt P08684); assay: Reversible inhibition of CYP3A4 assessed as conversion of testosterone to 6-beta-hydroxytestosterone at 10 uM relative to control; type: ADME; details: probe testosterone
T2 sequence (P08684 whole entry): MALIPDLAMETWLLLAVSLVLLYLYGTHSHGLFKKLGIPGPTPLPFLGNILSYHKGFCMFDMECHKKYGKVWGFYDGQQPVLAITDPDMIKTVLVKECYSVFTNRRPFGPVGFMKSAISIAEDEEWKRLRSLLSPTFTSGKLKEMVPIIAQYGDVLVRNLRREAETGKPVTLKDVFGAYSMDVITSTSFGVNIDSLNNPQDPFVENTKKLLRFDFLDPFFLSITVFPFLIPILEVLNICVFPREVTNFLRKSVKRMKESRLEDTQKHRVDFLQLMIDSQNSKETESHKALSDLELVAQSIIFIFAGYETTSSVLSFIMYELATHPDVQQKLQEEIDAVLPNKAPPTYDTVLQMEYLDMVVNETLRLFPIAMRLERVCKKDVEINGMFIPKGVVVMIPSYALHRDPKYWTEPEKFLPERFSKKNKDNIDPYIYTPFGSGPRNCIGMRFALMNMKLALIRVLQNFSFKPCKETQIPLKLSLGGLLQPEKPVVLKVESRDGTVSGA

[5] = target: T2, CYP3A4; assay: Time dependent inhibition of CYP3A4 assessed as conversion of testosterone to 6-beta-hydroxytestosterone at 10 uM relative to control; type: ADME; details: probe testosterone
Summary of the method: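 Rate of CYP3A4 conversion of testosterone (250 μM) to 6-β-hydroxytestosterone measured before and after a 30 min incubation with compound at 10 μM (in DMSO). Difference expressed as % loss.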

[6] = Oral bioavailability in Sprague-Dawley rat at 20 mg/kg; type: ADME, organism-based; details: in vivo
[7] = Oral bioavailability in Sprague-Dawley rat at 30 mg/kg; type: ADME, organism-based; details: in vivo

SMILES	IC50 [1] [nM]	IC50 [2] [nM]	Ki [3] [nM]	activity % at 10 µM [4] [%]	inhibition at 10 µM [5] [%]	bioavailability [6] [%]	bioavailability [7] [%]
COCCCc1cc(CN(C(=O)[C@H]2CNCC[C@@H]2c2cc(=O)n(C)c3ccccc23)C2CC2)cc(OCCOC)c1	13	39	28000	100	5	1	–
COC(=O)NCCc1cc(Cl)c(Cl)c(CN(C(=O)[C@H]2CNCC[C@@H]2c2ccn(C)c(=O)c2)C2CC2)c1	61	210	15000	45	56	1	–
COCCCc1cc(CN(C(=O)[C@H]2CNCC[C@@H]2c2ccn(C)c(=O)c2)C2CC2)c2ccccc2c1	0.4	1.4	17000	54	34	4	–
COCCCc1cc(CN(C(=O)[C@H]2CNCC[C@@H]2c2cc(=O)n(C)c(C)c2C)C2CC2)cc(OCCOC)c1	25	80	> 29000	41	0	0	–
Cn1ccc([C@H]2CCNC[C@@H]2C(=O)N(Cc2cc(CCC#N)cc(Cl)c2Cl)C2CC2)cc1=O	8.5	17	17000	52	15	8	–
Cn1ccc([C@H]2CCNC[C@@H]2C(=O)N(Cc2cn(Cc3cccc(F)c3)c3cccc(F)c23)C2CC2)cc1=O	0.06	0.63	1200	18	39	–	30
COCCCn1cc(CN(C(=O)[C@H]2CNCC[C@@H]2c2ccn(C)c(=O)c2)C2CC2)c2c(Cl)cccc21	0.12	0.64	23000	48	19	–	22
COCCCc1cc(CN(C(=O)[C@H]2CNCC[C@@H]2c2ccn(C)c(=O)c2)C2CC2)c2ncccc2c1	0.8	2.2	27000	85	16	–	2
Cn1ccc([C@H]2CCNC[C@@H]2C(=O)N(Cc2cn(Cc3ccc(F)cc3)c3cccc(F)c23)C2CC2)cc1=O	0.05	0.48	750	16	70	–	17
COCCCc1ccc(Cl)c(CN(C(=O)[C@H]2CNCC[C@@H]2c2ccn(C)c(=O)c2)C2CC2)c1	8	25	–	–	29	14	–
CC(=O)NCCc1cc(Cl)c(Cl)c(CN(C(=O)[C@H]2CNCC[C@@H]2c2ccn(C)c(=O)c2)C2CC2)c1	4.5	9	> 29000	97	0	0	–
COCCCc1cc(CN(C(=O)[C@H]2CNCC[C@@H]2c2ccn(C)c(=O)c2)C2CC2)c2ccccc2n1	1.4	3	> 29000	95	13	1	–
COCCCc1cc(CN(C(=O)[C@H]2CNCC[C@@H]2c2cc(=O)n(C)c3cc(Cl)ccc23)C2CC2)cc(OCCOC)c1	2	8	–	–	4	20	–
COCCCc1cc(CN(C(=O)[C@H]2CNCC[C@@H]2c2ccn(C)c(=O)c2)C2CC2)cc(OCCOC)c1	–	–	> 29000	78	0	3	–
COCCCc1cc(Br)cc(CN(C(=O)[C@H]2CNCC[C@@H]2c2ccn(C)c(=O)c2)C2CC2)c1	1.7	3.5	–	15	45	15	–
COCCCc1cc(CN(C(=O)[C@H]2CNCC[C@@H]2c2ccccc2)C2CC2)cc(OCCOC)c1	150	580	7200	33	0	–	–
COCCCn1cc(CN(C(=O)[C@H]2CNCC[C@@H]2c2ccn(C)c(=O)c2)C2CC2)c2c(F)cccc21	0.32	0.87	> 29000	41	0	–	8
Cn1ccc([C@H]2CCNC[C@@H]2C(=O)N(Cc2cccc(Cl)c2Cl)C2CC2)cc1=O	20	42	13000	61	37	23	–
COCCCc1cc(Cl)cc(CN(C(=O)[C@H]2CNCC[C@@H]2c2ccn(C)c(=O)c2)C2CC2)c1	3	6.5	7600	23	1	–	28
COCCCc1cc(CN(C(=O)[C@H]2CNCC[C@@H]2c2cccnc2)C2CC2)cc(OCCOC)c1	45	140	> 29000	75	9	61	–
COCCCc1cc(C)c(C)c(CN(C(=O)[C@H]2CNCC[C@@H]2c2ccn(C)c(=O)c2)C2CC2)c1	0.6	1	–	–	15	–	7
CCn1ccc([C@H]2CCNC[C@@H]2C(=O)N(Cc2cc(CCCOC)cc(OCCOC)c2)C2CC2)cc1=O	200	460	> 29000	70	5	1	–
COCCCc1cc(CN(C(=O)[C@H]2CNCC[C@@H]2c2ccn(C)c(=O)c2)C2CC2)cc(-c2ccccc2)c1	18	81	–	23	0	8	–
Cn1ccc([C@H]2CCNC[C@@H]2C(=O)N(Cc2cc(CCCC#N)cc(Cl)c2Cl)C2CC2)cc1=O	4.9	10	8400	55	20	7	–
COCCCc1cc(CN(C(=O)[C@H]2CNCC[C@@H]2c2ccc(OCCOc3c(Cl)cc(C)cc3Cl)cc2)C2CC2)cc(OCCOC)c1	–	–	800	9	27	27	–
COCCc1cc(Cl)c(Cl)c(CN(C(=O)[C@H]2CNCC[C@@H]2c2ccn(C)c(=O)c2)C2CC2)c1	0.6	2.2	11000	68	23	18	–
COCCNc1cc(Cl)c(Cl)c(CN(C(=O)[C@H]2CNCC[C@@H]2c2ccn(C)c(=O)c2)C2CC2)c1	7.1	26	18000	71	0	1	–
